Experimental findings from ChEMBL document CHEMBL1131621, “Synthesis and activity of dipeptides, linked to targeting ligands, as specific NK cell enhancers” (1998) are described below.

A short description of assay [1]: In vitro Natural Killer cell activity (Activation of murine splenocyte NK cells by its ability to lyze YAC-1 target cells in chromium release assay) relative to interleukin 2 at 10E-4 to 10E-12 M conc. The class given is functional, Mus musculus. The essentials: (§1)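 Spleens from female C57BL/6 (H-2b) mice, 6–8 weeks old, homogenized in RPMI 1640 with 10% FCS and 2 mM L-glutamine. Mononuclear cells isolated on a Lympholyte M gradient (800g, 20 min), washed in PBS, viability checked by trypan blue. 5×10^5 splenocytes with compound incubated 4 h with 5×10^3 51Cr-labelled YAC-1 cells; % specific lysis from released chromium. Compounds tested at 10^-4–10^-12 M. Peak activity scored relative to IL 2 (100%) in 20% bands. Actives run 2–5 times, inactives once.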

Assay [2] in a line: In vitro Natural Killer cell activity (Activation of murine splenocyte NK cells by its ability to lyze YAC-1 target cells in chromium release assay) relative to interleukin 2 at 10E-4 to 10E-10 M conc; Range 41-60%. Format: functional, Mus musculus. The procedure, abridged:
as §1

Assay [3] is described as follows: In vitro Natural Killer cell activity (Activation of murine splenocyte NK cells by its ability to lyze YAC-1 target cells in chromium release assay) relative to interleukin 2; Range 0-20%. Format: functional, Mus musculus. The procedure, abridged:
as §1

Assay [4] is described as follows: In vitro Natural Killer cell activity (Activation of murine splenocyte NK cells by its ability to lyze YAC-1 target cells in chromium release assay) relative to interleukin 2 at 10E-8 to 10E-12 M conc; Range 41-60%. Format: functional, Mus musculus. The essentials: as §1
Assay [5] relates to Mus musculus. Description: Antimetastatic effect in lungs of C57BL/6 mice injected iv on day 0 with 250000 B16 melanoma cells and a dose of 0 mg/kg of compound in exp 2. The class given is functional, Lung. The essentials: (§2)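 Female C57BL/6 mice, 6–8 weeks old, given 2.5×10^5 B16F10 melanoma cells iv on day 0. Sacrifice on day 24; lungs fixed and surface tumour colonies counted. Mean ± SEM; n = 8 in exp 1, n = 4 in exp 2.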

Assay [6] is filed under the species Mus musculus. Description: Peak or the range of peak activity relative to positive IL 2 control; Range 10e-12-10e-7. The class given is functional. The procedure, abridged: as §1
The species named for assay [7] is Mus musculus. The experiment in a line: The compound was tested in vitro for phagocytotic activity against murine whole blood; No effect. The class given is functional.
The species entered for assay [8] is Homo sapiens. The experiment in a line: The compound was tested in vitro for phagocytotic activity against human PBML; No effect. Format: functional.
For assay [9], the species on record is Mus musculus. Description: The compound was tested in vitro for T cell proliferation (PHA, ConA) against murine splenocytes; No effect. Format: functional.
The nature of assay [10]: In vitro Natural Killer cell activity (Activation of murine splenocyte NK cells by its ability to lyze YAC-1 target cells in chromium release assay) relative to interleukin 2 at 10E-4 to […] conc; Range 101-120%. The class given is functional, Mus musculus. The essentials:
as §1

Assay [11] is filed under the species Homo sapiens. Description: Iin vitro NK cell cytolytic activity (K 562 target) using human PBML; Range 81-100%. Format: functional. The procedure, abridged:
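PBML isolated from heparinized human blood by Ficoll-Hypaque density gradient centrifugation. For the NK assay (K562 targets), activity is scored relative to an IL 2 control.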

The species named for assay [12] is Mus musculus. The experiment in a line: The compound was tested in vitro for respiratory burst against murine whole blood; No effect. Format: functional.
Assay [13] is filed under the species Mus musculus. The experiment in a line: In vitro for cytotoxic T lymphocyte activity against murine splenocytes; Range 21-40% of IL 2. Format: functional.
The test system of assay [14] is Mus musculus. Description: Antimetastatic effect in lungs of C57BL/6 mice injected iv on day 0 with 250000 B16 melanoma cells and a dose of 0 mg/kg of compound in exp 1. Format: functional, Lung. The procedure, abridged: as §2
Assay [15] has as its system Mus musculus. Description: Antimetastatic effect in lungs of C57BL/6 mice injected iv on day 0 with 250000 B16 melanoma cells and a dose of 25 mg/kg of compound in exp 2. Format: functional, Lung. The procedure, abridged:
as §2

Assay [16] deals with Mus musculus. Description: Antimetastatic effect in lungs of C57BL/6 mice injected iv on day 0 with 250000 B16 melanoma cells and a dose of 50 mg/kg of compound in exp 2. The class given is functional, Lung. The procedure, abridged: as §2
The test system of assay [17] is Mus musculus. Description: Antimetastatic effect in lungs of C57BL/6 mice injected iv on day 0 with 250000 B16 melanoma cells and a dose of 25 mg/kg of compound in exp 1. Format: functional, Lung. The procedure, abridged: as §2
For assay [18], the species on record is Mus musculus. The experiment in a line: The compound was tested in vitro for B cell proliferation (PWM, LPS) against murine splenocytes; No effect. Format: functional.
For assay [19], the species on record is Mus musculus. The experiment in a line: The compound was tested in vitro for mixed lymphocyte reaction against murine splenocytes; No effect. Format: functional.
For assay [20], the species on record is Homo sapiens. The experiment in a line: The compound was tested in vitro for respiratory burst against human PBML; No effect. Format: functional.
Assay [21] in a line: In vitro Natural Killer cell activity (Activation of murine splenocyte NK cells by its ability to lyze YAC-1 target cells in chromium release assay) relative to interleukin 2 at 10E-4 to 10E-8 M conc; Range 21-40%. The class given is functional, Mus musculus. The procedure, abridged:
as §1

A short description of assay [22]: In vitro Natural Killer cell activity (Activation of murine splenocyte NK cells by its ability to lyze YAC-1 target cells in chromium release assay) relative to interleukin 2 at 10e-4; Range 101-120%.
The nature of assay [23]: In vitro Natural Killer cell activity (Activation of murine splenocyte NK cells by its ability to lyze YAC-1 target cells in chromium release assay) relative to interleukin 2 at 10E-4 to 10E-12 M conc; Range 41-60%. The class given is functional, Mus musculus. The procedure, abridged: as §1

The source made the active and inactive calls. No cut-off for these calls is given here. Where a SMILES comes first, the peptide text is derived from it. [ ]: non-standard residue; d: D form.

In assay [1], `CC[C@@H](C)[C@H](N)C(=O)N1CCC[C@H]1C(=O)NCCCCCCOC1OC(C)C(O)C(O)C1O` (stereo not given in full) yielded a Stimulation of 0%.

Consider `CC1OC(OCCCCCCNC(=O)[C@@H]2CCC(=O)N2)C(O)C(O)C1O` (stereo not given in full), for which the Stimulation in [1] was 0%.

In the case of `C[C@@H](N)C(=O)N[C@@H](CCC(N)=O)C(=O)NCCCCCCCCCCCCO`, in [2], the Stimulation was found to be 41%.

As for `CC1OC(OCCCCCCNC(=O)[C@H](CCCN)NC(=O)[C@@H](C)N)C(O)C(O)C1O` (stereo not given in full), the Stimulation in assay [1] worked out at 0%.

With `CN[C@H](C(=O)NCCCCCCOC1OC(C)C(O)C(O)C1O)c1ccc(C(=O)O)[nH]1` (stereo not given in full), the Stimulation in assay [1] was 0%.

As to `C[C@@H](N)C(=O)N[C@@H](CCC(N)=O)C(=O)O` (H-[dA]-Gln-OH), in assay [3], the Stimulation is listed as 0%.

`CC1OC(SCCCCCCNC(=O)[C@H](CCC(N)=O)NC(=O)[C@@H](C)N)C(O)C(O)C1O` (stereo not given in full) gave a Stimulation in assay [4] of 41%.

The compound `CC(=O)N[C@@H](CCC(N)=O)C(=O)NCCCCCCOC1OC(C)C(O)C(O)C1O` (stereo not given in full) gave a Stimulation in assay [1] of 0%.

Compound `CC1OC(OCCCCCCNC(=O)CNC(=O)[C@@H](C)N)C(O)C(O)C1O` (stereo not given in full) showed a Stimulation in [1] of 0%.

`CC1OC(OCCCCCCNC(=O)[C@H](CCC(N)=O)NC(=O)[C@@H](C)N)C(O)C(O)C1O` (stereo not given in full): the “No. of lung colonies” value stood at 101 in the assay with Mus musculus [5]; 142 with Mus musculus [14]; 86 with Mus musculus [15]; 60 with Mus musculus [16]; 109 with Mus musculus [17]. In the assay listed under Mus musculus [6], this compound gave a Concentration of 10 pM. Further, the outcome in the assay filed under Mus musculus [7], in the assay filed under Homo sapiens [8], in the assay filed under Mus musculus [9], in the assay listed under Mus musculus [12], in the assay listed under Mus musculus [18] and in the assay filed under Mus musculus [19] was inactive. Also, the outcome in the assay listed under Homo sapiens [20] was inactive. Moreover, the Stimulation in [10] is recorded as 101%. Moreover, the Activity is on record as 81% in the assay listed under Homo sapiens [11] and 21% in the assay listed under Mus musculus [13].

`NC(=O)CC[C@H](N)C(=O)NCCCCCCO` yielded a Stimulation in assay [3] of 0%.

Take `CC(C(=O)OCCCCCn1cnc2c(N(C)C)ncnc21)[C@H](C)CCCN=C(N)N` (stereo not given in full): the Stimulation in assay [1] was found to be 0%.

In the case of `C[C@@H](N)C(=O)N[C@@H](CCC(N)=O)C(=O)NCCCCCC(=O)O`, in [1], the Stimulation was 0%.

In assay [1], `C=CCn1c(=O)n([C@@H]2O[C@H](CO)[C@@H](O)[C@H]2O)c2nc(N)[nH]c(=O)c21` [LOXORIBINE] displayed a Stimulation of 0%.

Compound `CC1OC(OCCCCCCCCCCCCNC(=O)[C@H](CCC(N)=O)NC(=O)[C@@H](C)N)C(O)C(O)C1O` (stereo not given in full) came in with a Stimulation in [21] of 21%.

Take `CC1OC(OCCCCCCNC(=O)[C@@H]2CCCN2C(=O)[C@H](C)N)C(O)C(O)C1O` (stereo not given in full): in [1], the Stimulation amounted to 0%.

In turn, `C[C@@H](N)C(=O)N[C@@H](CCC(N)=O)C(=O)NCCCCCCN` came in with a Stimulation in [22] of 101%.

As for `CC1OC(OCCCCCCNC(=O)[C@H](CCC(=O)O)NC(=O)[C@H](C)N)C(O)C(O)C1O` (stereo not given in full), the Stimulation in [23] came out at 41%.

`CC1OC(OCCCCCCNC(=O)[C@H](CCC(N)=O)NC(=O)CCN)C(O)C(O)C1O` (stereo not given in full): the Stimulation in assay [3] was found to be 0%.

Compound `CC1OC(OCCc2ccc(NC(=O)[C@H](CCC(N)=O)NC(=O)[C@@H](C)N)cc2)C(O)C(O)C1O` (stereo not given in full) yielded a Stimulation in [1] of 0%.
